Assay results from PubChem BioAssay.
Results filed as inconclusive are left out.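 How the source made its calls, unless noted: active means inhibition over a set limit, the all-compound mean plus 3 SD, in both replicate runs; inconclusive means over that limit in just one replicate run; inactive means at or under that limit in both runs.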

Legend:
[1] = OD615 S. cerevisiae growth inhibition, permissive medium, pilot counter-assay, permissive growth control for S. cerevisiae lifespan shortening project (AID 705;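 active means growth inhibition above 25% in both replicates, a cutoff set 3 SD above the mean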); conditions: OD615, 24 h, at 10 µM, active compounds read high
How it was run: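 System – S. cerevisiae with engineered DeaD lifespan system · Buffer or medium – SC raffinose/galactose permissive medium · Schedule – cells pre-grown 4 h, then 24 h compound exposure, 30 °C humidified · Technique – culture turbidity as optical density at 615 nm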

[2] = Restrictive medium S. cerevisiae growth inhibition, OD615, pilot screen of yeast lifespan reduction project, restrictive growth control (AID 706;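 active means growth inhibition above a set limit, 3 SD over mean compound inhibition, in both replicates, cut at about 43% in these data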;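 further: modified DeaD lifespan yeast strain shifted to restrictive glucose medium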); conditions: OD615, 48 h, at 10 µM, active compounds read high
How it was run: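 Material: engineered S. cerevisiae DeaD strain / Medium: glucose-based CSMM-D restrictive medium / Compound: single dose of 10 µM compound final, 0.25% DMSO / Timing: 4 h pre-incubation, 48 h exposure at 30 °C / Technique: OD615 absorbance reading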

[3] = viability gain of MRP-1-high H69AR cells under doxorubicin, pilot screen, MRP-1 activator project, CellTiter-Glo, duplicate (AID 807;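 active means viability increase at or above a cutoff of the median across tested compounds plus 3 SD, cut at about 8.5% in these data, passing the limit was not always enough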;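 further: compound pretreatment 18-22 h then 72 h combined with doxorubicin; 0% = doxorubicin alone and 100% = vehicle without doxorubicin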); conditions: H69AR viability with doxorubicin, CellTiter-Glo luminescence; at 10 µM; active compounds read high
[4] = growth suppression of beta-catenin knockout HCT116, pilot screen, human colon tumor cells (AID 823;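 active means cell viability at or below a set limit in both duplicate runs, the limit being the all-compound median minus 4 SD, cut at about 23% in these data, passing the limit was not always enough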;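 further: 0% = wells killed by 20 µM Hyamine and 100% = untreated DMSO cell wells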); conditions: CellTiter-Glo, 60 h, at 10 µM, active compounds read low
[5] = growth suppression of PTEN-deleted HCT116, pilot screen, cell-based, HCT116 clonal line, CellTiter-Glo (AID 824;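 active means viability at or below 27.92% in each of two runs, the all-compound median minus 4 SD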;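 further: 0% = 20 µM Hyamine control and 100% = vehicle cell control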); conditions: 60 h, at 10 µM, active compounds read low
[6] = inhibitors of the yeast RAM network, pilot screen, dse1pr::URA3 reporter, 5-FOA selection (AID 869);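 further: 0% = DMSO wells with no growth and 100% = 10 µM 1-NA-PP1 with full growth; RAM network block rescues cells from 5-FOA so hits raise OD615 growth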; conditions: S. cerevisiae dse1pr::URA3 5-FOA growth, OD615, 2 d; at 10 µM; active compounds read high; strain carries analog-sensitive mutant Cbk1 kinase
[7] = RAM signaling pathway blockade in yeast – S. cerevisiae, Pdr1DBD-CYC8 efflux-inhibited sensitized strain, primary screen (AID 1298;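 active means RAM network inhibition above 8.4% in each of two replicates, 3 SD over the compound average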;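 further: 0% = DMSO untreated cells without growth and 100% = 10 µM 1-NA-PP1 full growth; higher means more yeast growth rescued from 5-FOA killing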); conditions: S. cerevisiae cbk1-as DSE1-URA3 strain, 5-FOA growth OD615, 2 d; at 50 µM; active compounds read high

COC(=O)CCC(=O)Nc1nc(-c2ccccc2)cs1
inactive: growth inhibition [1] -18.5% | growth inhibition [2] -17.9% | viability increase [3] -0.35% | viability [4] 99% | viability [5] 99.1% | inhibition [6] 0.475% | RAM network inhibition [7] 11%

Cc1cc2cc(CNC(=O)c3ccc(Br)o3)ccc2n1C
inactive: growth inhibition [1] -9.25% | growth inhibition [2] -10.3% | viability increase [3] -2.79% | viability [4] 94.2% | viability [5] 92.1% | inhibition [6] 1.93% | RAM network inhibition [7] 9.25%

COC(=O)C1C2C=CC3(CN(C(C)C)C(=O)C13)O2 (stereo not drawn)
inactive: growth inhibition [1] -11.7% | growth inhibition [2] -17.2% | viability increase [3] -1.07% | viability [4] 106% | viability [5] 102% | inhibition [6] -0.215% | RAM network inhibition [7] 1.89%

CCc1cccc(C)c1NC(=O)C1CCCO1 (stereo not drawn)
inactive: growth inhibition [1] -5.15% | growth inhibition [2] -1.12% | viability increase [3] -3.29% | viability [4] 87.3% | viability [5] 88.1% | inhibition [6] 0.695% | RAM network inhibition [7] 3.57%

C=CCSc1nnc2c(n1)OC(c1cccnc1)Nc1ccccc1-2 (stereo not drawn)
inactive: growth inhibition [1] 8.11% | growth inhibition [2] 13.7% | viability increase [3] -2.34% | viability [4] 95.5% | viability [5] 88% | inhibition [6] 1.75% | RAM network inhibition [7] 1.38%

O=C(NCCCc1ccccc1)c1ccncc1
inactive: growth inhibition [1] 1.08% | growth inhibition [2] 0.81% | viability increase [3] -0.23% | viability [4] 98.4% | viability [5] 99.4% | inhibition [6] 0.45% | RAM network inhibition [7] 6.46%

Cc1ccc2oc(=O)c3cnn(CC(=O)NC4CCN(Cc5ccccc5)CC4)c3c2c1
inactive: growth inhibition [1] -4.11% | growth inhibition [2] 0.24% | viability increase [3] -3.78% | viability [4] 88.3% | viability [5] 92% | inhibition [6] 1.77% | RAM network inhibition [7] 0.57%

OC(C#CCN1CCOCC1)c1cccs1 (stereo not drawn)
inactive: growth inhibition [1] -5.03% | growth inhibition [2] 2.95% | viability increase [3] -0.71% | viability [4] 102% | viability [5] 98.4% | inhibition [6] 2.15% | RAM network inhibition [7] 4.66%

CC1(C)Nc2ccccc2N(CC(=O)N2CCCCC2)C1=O
inactive: growth inhibition [1] 0.325% | growth inhibition [2] -1.38% | viability increase [3] -0.05% | viability [4] 107% | viability [5] 103% | inhibition [6] -0.16% | RAM network inhibition [7] 0.97%

CCSc1nnc(NC(=O)C(C)C)s1
inactive: growth inhibition [1] 3.02% | growth inhibition [2] -5.11% | viability increase [3] 1.51% | viability [4] 100% | viability [5] 109% | inhibition [6] 0.765% | RAM network inhibition [7] 0.89%

OCCN1CCN(Cc2cc(Br)cc(Br)c2O)CC1
inactive: growth inhibition [1] -18.3% | growth inhibition [2] -14% | viability increase [3] -2.23% | viability [4] 92.6% | viability [5] 96.3% | inhibition [6] 2.87% | RAM network inhibition [7] -0.43%

O=C(NC1CCCCC1)C1CCN(S(=O)(=O)c2cccc3cccnc23)CC1
inactive: growth inhibition [1] 4.71% | growth inhibition [2] -0.575% | viability increase [3] -0.83% | viability [4] 101% | viability [5] 102% | inhibition [6] 0.46% | RAM network inhibition [7] 1.34%

O=C(Cn1cnc2c(nnn2-c2cccc(Cl)c2)c1=O)N1CCOCC1
inactive: growth inhibition [1] -0.49% | growth inhibition [2] -4.46% | viability increase [3] -0.35% | viability [4] 92.5% | viability [5] 96.4% | inhibition [6] 1.79% | RAM network inhibition [7] 1.56%

Cn1c(NC(=O)Cc2ccc(F)cc2)cc(=O)n(C)c1=O
inactive: growth inhibition [1] -5.41% | growth inhibition [2] -2.77% | viability increase [3] 3.42% | viability [4] 109% | viability [5] 95.4% | inhibition [6] 1.83% | RAM network inhibition [7] 0.62%

Oc1ccc(Br)cc1-c1nc2cnccn2c1NC1CCCC1
inactive: growth inhibition [1] -11.9% | growth inhibition [2] 1.74% | viability increase [3] -7.32% | viability [4] 55.5% | viability [5] 54.6% | inhibition [6] -0.895% | RAM network inhibition [7] -1.71%

O=C1C2CCCN2C(c2ccc(F)cc2)N1c1cccc(Cl)c1 (stereo not drawn)
inactive: growth inhibition [1] -1.56% | growth inhibition [2] 0.01% | viability increase [3] -0.91% | viability [4] 102% | viability [5] 99.6% | inhibition [6] 0.63% | RAM network inhibition [7] 2.38%

CC(=O)N(Cc1ccco1)C1(C(=O)NC2CCCCC2)CCCCC1
inactive: growth inhibition [1] -10.7% | growth inhibition [2] -22.6% | viability increase [3] -2.47% | viability [4] 94.9% | viability [5] 94.5% | inhibition [6] 3.02% | RAM network inhibition [7] 1.51%

O=C(CCCOc1ccccc1)NCC1CCCO1 (stereo not drawn)
inactive: growth inhibition [1] -3.87% | growth inhibition [2] -6.75% | viability increase [3] -2.68% | viability [4] 96.5% | viability [5] 91.5% | inhibition [6] 4.06% | RAM network inhibition [7] 0.83%

Cc1cc2cc(CNS(=O)(=O)N(C)C)ccc2[nH]1
inactive: growth inhibition [1] 0.12% | growth inhibition [2] -6.88% | viability increase [3] -0.59% | viability [4] 101% | viability [5] 106% | inhibition [6] 1.48% | RAM network inhibition [7] 3.27%

Cc1cc(F)ccc1S(=O)(=O)Nc1c(C)n(C)n(-c2ccccc2)c1=O
inactive: growth inhibition [1] 1.71% | growth inhibition [2] 0.315% | viability increase [3] -1.59% | viability [4] 114% | viability [5] 93.7% | inhibition [6] 0.205% | RAM network inhibition [7] 2.26%

COc1ccccc1N1CCN(C(=O)c2cc3cc(Br)ccc3oc2=O)CC1
inactive: growth inhibition [1] 2.45% | growth inhibition [2] -11.9% | viability increase [3] -0.94% | viability [4] 110% | viability [5] 94.1% | inhibition [6] 2.47% | RAM network inhibition [7] 1.96%

CCSc1nnc(NC(=O)CCc2ccccc2)s1
inactive: growth inhibition [1] 0.055% | growth inhibition [2] -7.23% | viability increase [3] -1.7% | viability [4] 88.7% | viability [5] 95.1% | inhibition [6] 3.51% | RAM network inhibition [7] 3.66%

O=C(CSc1nc2c(c(=O)n1-c1ccc(Cl)cc1)SCC2)Nc1ccc2c(c1)OCCO2
inactive: growth inhibition [1] -7.54% | growth inhibition [2] 10.9% | viability increase [3] -2.7% | viability [4] 92% | viability [5] 84.8% | inhibition [6] 2.02% | RAM network inhibition [7] 4.16%

CCC(C)[C@@H](C(=O)Nc1ccc2c(c1)OCO2)N1Cc2ccccc2C1=O (stereo partly drawn)
inactive: growth inhibition [1] -14.7% | growth inhibition [2] -13.5% | viability increase [3] -2.97% | viability [4] 91.5% | viability [5] 75.1% | inhibition [6] 0.51% | RAM network inhibition [7] 4.42%
